Among the data in ChEMBL document CHEMBL1132760, “Coumarin inhibitors of gyrase B with N-propargyloxy-carbamate as an effective pyrrole bioisostere” (2000) are Ratio and MIC values, retold here.

What all share (format): functional
The test system of one assay is Escherichia coli. As to the kind of experiment: In vitro activity against Escherichia coli DNA gyrase subunit B supercoiling, expressed as IC50 novobiocin / IC50 compound.
For assay [1], the system named is Staphylococcus aureus. As to the kind of experiment: Antibacterial activity tested against novobiocin resistant Staphylococcus aureus 011HT1. In outline:
(§1)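 MIC by 2-fold broth microdilution, read after 24 h incubation; strain resistance phenotypes noted.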

Assay [2] deals with Staphylococcus aureus. As to the kind of experiment: Antibacterial activity against Staphylococcus aureus 011HT3. In outline: as §1
In a further assay the test system is Enterococcus faecium. As to the kind of experiment: Antibacterial activity against vancomycin, teicoplanin, erythromycin resistant Enterococcus faecium. In outline:
(§2)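 MIC read after 24 h incubation by two-fold broth microdilution. Strains are tested with their labelled resistance phenotypes (ofloxacin, oxacillin, erythromycin, novobiocin, teicoplanin or vancomycin resistance, as given in each strain designation).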

Another assay has as its system Streptococcus pyogenes. As to the kind of experiment: Antibacterial activity tested against Streptococcus pyogenes 02AIUC1. In outline:
as §1

The test system of assay [3] is Staphylococcus epidermidis. As to the kind of experiment: Antibacterial activity against oxacillin resistant Staphylococcus epidermidis 012GO42. A digest of the protocol:
as §2

Assay [4] can be described thus: In vitro activity against Staphylococcus aureus DNA gyrase subunit B supercoiling, expressed as IC50 novobiocin / IC50 compound.
Assay [5] has as its system Staphylococcus aureus. As to the kind of experiment: Antibacterial activity against ofloxacin,oxacillin,erythromycin resistant Staphylococcus aureus 011GO64. In outline: as §2

Converted amounts (≈) assume the structure as drawn.

As usually defined, the MIC is the smallest concentration in the dilution series that meets the test's criterion for growth inhibition. Low values mean greater potency, high ones weaker potency.

Consider `CO[C@@H]1[C@@H](OC(=O)c2ccc(C)[nH]2)[C@@H](O)[C@H](Oc2ccc3c(O)c(C(N)=O)c(=O)oc3c2C)OC1(C)C`, for which, in the assay on Escherichia coli, the Ratio amounted to 1.67. Further, the minimal inhibitory concentration (MIC) against Staphylococcus aureus [1] was 2.5 µg/mL (≈ 4.84 µM); against Staphylococcus aureus [2], less than 0.04 µg/mL; against Enterococcus faecium it was 2.5 µg/mL (≈ 4.84 µM); against Streptococcus pyogenes it was 0.15 µg/mL (≈ 0.29 µM).

`CCOC(=O)c1c(O)oc2c(C)c(O[C@@H]3OC(C)(C)[C@H](OC)[C@@H](OC(=O)c4ccc(C)[nH]4)[C@H]3O)ccc2c1=O`: the Ratio with Escherichia coli was 3.1. Further, the MIC is greater than 20 µg/mL with Staphylococcus aureus [1], 0.3 µg/mL (≈ 0.55 µM) in the assay with Staphylococcus aureus [2], 5 µg/mL (≈ 9.17 µM) in the assay with Enterococcus faecium and 0.3 µg/mL (≈ 0.55 µM) in the assay on Streptococcus pyogenes.

Regarding `C#CCONC(=O)O[C@H]1[C@@H](O)[C@H](Oc2ccc3c(O)c(/C(C)=N/OCc4ccsc4)c(=O)oc3c2C)OC(C)(C)[C@@H]1OC`, the MIC with Staphylococcus aureus [1] was 2.5 µg/mL (≈ 4.05 µM); in assay [3], less than 0.04 µg/mL; in the assay with Staphylococcus aureus [2] it was less than 0.04 µg/mL; in the assay on Enterococcus faecium it was 0.6 µg/mL (≈ 0.973 µM); against Streptococcus pyogenes, 0.15 µg/mL (≈ 0.243 µM). Besides, the Ratio in assay [4] was determined as 1.3.

Regarding `C#CCONC(=O)O[C@H]1[C@@H](O)[C@H](Oc2ccc3c(O)c(C(=O)NCCN4CCOCC4)c(=O)oc3c2C)OC(C)(C)[C@@H]1OC`, the MIC against Staphylococcus aureus [1] is 1.2 µg/mL (≈ 1.94 µM); in assay [3], 0.08 µg/mL (≈ 0.129 µM); with Staphylococcus aureus [2] it was less than 0.04 µg/mL; against Enterococcus faecium, 2.5 µg/mL (≈ 4.03 µM); in the assay with Streptococcus pyogenes it was 1.2 µg/mL (≈ 1.94 µM); in the assay with Staphylococcus aureus [5], 0.08 µg/mL (≈ 0.129 µM). The Ratio in assay [4] worked out at 2.6.

For `C=CCNC(=O)O[C@H]1[C@@H](O)[C@H](Oc2ccc3c(=O)c(C(=O)OCC)c(O)oc3c2C)OC(C)(C)[C@@H]1OC`, the Ratio in the assay on Escherichia coli worked out at 0.38. In addition, the MIC in the assay on Staphylococcus aureus [1] was greater than 40 µg/mL; in assay [3] it was 20 µg/mL (≈ 38.3 µM); against Staphylococcus aureus [2] it was greater than 40 µg/mL; against Enterococcus faecium, greater than 40 µg/mL; against Streptococcus pyogenes, greater than 40 µg/mL.

Regarding `C#CCONC(=O)O[C@H]1[C@@H](O)[C@H](Oc2ccc3c(O)c(C(C)=O)c(=O)oc3c2C)OC(C)(C)[C@@H]1OC`, the MIC was 2.5 µg/mL (≈ 4.95 µM) in the assay on Staphylococcus aureus [1]; less than 0.04 µg/mL in assay [3]; less than 0.04 µg/mL with Staphylococcus aureus [2]; 1.2 µg/mL (≈ 2.37 µM) with Enterococcus faecium; 0.3 µg/mL (≈ 0.593 µM) in the assay with Streptococcus pyogenes; 0.6 µg/mL (≈ 1.19 µM) against Staphylococcus aureus [5]. Also, the Ratio in assay [4] came out at 8.1.

Take `CCOC(=O)c1c(O)oc2c(C)c(O[C@@H]3OC(C)(C)[C@H](OC)[C@@H](OC(=O)NOC(C)C)[C@H]3O)ccc2c1=O`: the Ratio in the assay on Escherichia coli is 2. The MIC (with Staphylococcus aureus [1]; in assay [3]; against Staphylococcus aureus [2]; with Enterococcus faecium; with Streptococcus pyogenes) was greater than 40 µg/mL each time.

Regarding `C#CCONC(=O)O[C@H]1[C@@H](O)[C@H](Oc2ccc3c(=O)c(C(=O)OCC)c(O)oc3c2C)OC(C)(C)[C@@H]1OC`, the Ratio in the assay on Escherichia coli came out at 5.6. The MIC in the assay on Staphylococcus aureus [1] is greater than 40 µg/mL; in assay [3], 0.3 µg/mL (≈ 0.56 µM); against Staphylococcus aureus [2] it was 1.2 µg/mL (≈ 2.24 µM); against Enterococcus faecium, 10 µg/mL (≈ 18.7 µM); in the assay on Streptococcus pyogenes, 20 µg/mL (≈ 37.3 µM); in the assay with Staphylococcus aureus [5] it was 2.5 µg/mL (≈ 4.67 µM).

In the case of `CCOC(=O)c1c(O)oc2c(C)c(O[C@@H]3OC(C)(C)[C@H](OC)[C@@H](OC(=O)NOC)[C@H]3O)ccc2c1=O`, the Ratio in the assay with Escherichia coli came to 0.66. For the same compound, the MIC (against Staphylococcus aureus [1]; in assay [3]; against Staphylococcus aureus [2]; in the assay on Enterococcus faecium; in the assay on Streptococcus pyogenes) was greater than 40 µg/mL each time.

For `C#CCNC(=O)O[C@H]1[C@@H](O)[C@H](Oc2ccc3c(=O)c(C(=O)OCC)c(O)oc3c2C)OC(C)(C)[C@@H]1OC`, the Ratio with Escherichia coli was 0.38. The MIC against Staphylococcus aureus [1] was greater than 40 µg/mL; in assay [3] it was 20 µg/mL (≈ 38.5 µM); with Staphylococcus aureus [2], 40 µg/mL (≈ 77 µM); against Enterococcus faecium, greater than 40 µg/mL; against Streptococcus pyogenes, greater than 40 µg/mL.

For the compound `C#CCONC(=O)O[C@H]1[C@@H](O)[C@H](Oc2ccc3c(O)c(C(N)=O)c(=O)oc3c2C)OC(C)(C)[C@@H]1OC`, in the assay on Escherichia coli, the Ratio came out at 1. Besides, the MIC with Staphylococcus aureus [1] was 0.3 µg/mL (≈ 0.592 µM); in assay [3] it was less than 0.04 µg/mL; with Staphylococcus aureus [2], less than 0.04 µg/mL; against Enterococcus faecium, 0.08 µg/mL (≈ 0.158 µM); against Streptococcus pyogenes, 0.6 µg/mL (≈ 1.18 µM).

In the case of `CO[C@@H]1[C@@H](OC(N)=O)[C@@H](O)[C@H](Oc2ccc3c(O)c(NC(=O)c4ccc(O)c(CC=C(C)C)c4)c(=O)oc3c2C)OC1(C)C` [NOVOBIOCIN], the MIC was 10 µg/mL (≈ 16.3 µM) against Staphylococcus aureus [1]; less than 0.04 µg/mL in assay [3]; less than 0.04 µg/mL against Staphylococcus aureus [2]; 0.6 µg/mL (≈ 0.979 µM) with Enterococcus faecium; 0.3 µg/mL (≈ 0.49 µM) in the assay on Streptococcus pyogenes.

As to `C#CCONC(=O)O[C@H]1[C@@H](O)[C@H](Oc2ccc3c(O)c(C(=O)Nc4cccnc4)c(=O)oc3c2C)OC(C)(C)[C@@H]1OC`, the MIC against Staphylococcus aureus [1] is 1.2 µg/mL (≈ 2.06 µM); in assay [3] it was less than 0.04 µg/mL; against Staphylococcus aureus [2] it was less than 0.04 µg/mL; in the assay with Enterococcus faecium, 0.6 µg/mL (≈ 1.03 µM); against Streptococcus pyogenes it was 0.08 µg/mL (≈ 0.137 µM). In addition, the Ratio in assay [4] is 0.67.

For the compound `C#CCONC(=O)O[C@H]1[C@@H](O)[C@H](Oc2ccc3c(O)c(C(=O)NOCC=C(C)C)c(=O)oc3c2C)OC(C)(C)[C@@H]1OC`, the MIC in the assay on Staphylococcus aureus [1] was 0.6 µg/mL (≈ 1.02 µM); in assay [3], 0.15 µg/mL (≈ 0.254 µM); against Staphylococcus aureus [2], less than 0.04 µg/mL; against Enterococcus faecium, 0.3 µg/mL (≈ 0.508 µM); in the assay with Streptococcus pyogenes, 0.08 µg/mL (≈ 0.135 µM). Moreover, in assay [4], the Ratio is 2.

As for `CCOC(=O)c1c(O)oc2c(C)c(O[C@@H]3OC(C)(C)[C@H](OC)[C@@H](OC(N)=O)[C@H]3O)ccc2c1=O`, the Ratio with Escherichia coli was 1.6. Further, the MIC in the assay with Staphylococcus aureus [1], against Staphylococcus aureus [2], in the assay with Enterococcus faecium and in the assay on Streptococcus pyogenes was greater than 40 µg/mL in each case.

As to `CO/N=C(\C)c1c(O)oc2c(C)c(O[C@@H]3OC(C)(C)[C@H](OC)[C@@H](OC(=O)c4ccc(C)[nH]4)[C@H]3O)ccc2c1=O`, in the assay on Escherichia coli, the Ratio was found to be 3.3. The MIC in the assay on Staphylococcus aureus [1] amounted to 40 µg/mL (≈ 73.5 µM); with Staphylococcus aureus [2], 0.15 µg/mL (≈ 0.275 µM); in the assay on Enterococcus faecium, 10 µg/mL (≈ 18.4 µM); against Streptococcus pyogenes it was 0.3 µg/mL (≈ 0.551 µM).

Regarding `CCOC(=O)c1c(O)oc2c(C)c(O[C@@H]3OC(C)(C)[C@H](OC)[C@@H](OC(=O)NC(C)C)[C@H]3O)ccc2c1=O`, the Ratio with Escherichia coli came out at 0.025. For the same compound, the MIC (against Staphylococcus aureus [1]; in assay [3]; against Staphylococcus aureus [2]; against Enterococcus faecium; against Streptococcus pyogenes) was greater than 40 µg/mL throughout.

Consider `C=CCONC(=O)O[C@H]1[C@@H](O)[C@H](Oc2ccc3c(=O)c(C(=O)OCC)c(O)oc3c2C)OC(C)(C)[C@@H]1OC`, for which the Ratio with Escherichia coli came to 2. In addition, the MIC is greater than 40 µg/mL against Staphylococcus aureus [1]; 20 µg/mL (≈ 37.2 µM) in assay [3]; 10 µg/mL (≈ 18.6 µM) against Staphylococcus aureus [2]; greater than 40 µg/mL against Enterococcus faecium; 20 µg/mL (≈ 37.2 µM) with Streptococcus pyogenes; 20 µg/mL (≈ 37.2 µM) in the assay on Staphylococcus aureus [5].

Turning to `CO[C@@H]1[C@@H](OC(=O)c2ccc(C)[nH]2)[C@@H](O)[C@H](Oc2ccc3c(O)c(C(C)=O)c(=O)oc3c2C)OC1(C)C`, in the assay with Escherichia coli, the Ratio was found to be 2. Also, the MIC is 5 µg/mL (≈ 9.7 µM) with Staphylococcus aureus [1], less than 0.04 µg/mL in the assay with Staphylococcus aureus [2], 2.5 µg/mL (≈ 4.85 µM) in the assay with Enterococcus faecium and 0.3 µg/mL (≈ 0.582 µM) in the assay with Streptococcus pyogenes.

On to `CCONC(=O)OC1[C@@H](O)[C@H](Oc2ccc3c(O)c(C(=O)OCC)c(=O)oc3c2C)OC(C)(C)[C@@H]1OC` (single isomer, unassigned), for which the Ratio in the assay with Escherichia coli stood at 2. Also, the MIC against Staphylococcus aureus [1] is greater than 40 µg/mL; in assay [3], greater than 40 µg/mL; with Staphylococcus aureus [2], 20 µg/mL (≈ 38.1 µM); in the assay on Enterococcus faecium, greater than 40 µg/mL; with Streptococcus pyogenes, 40 µg/mL (≈ 76.1 µM).
